In ChEMBL document CHEMBL4433215, “SAR Studies and Biological Characterization of a Chromen-4-one Derivative as an Anti-Trypanosoma brucei Agent” (ACS Med Chem Lett, 2019):

Assays:
[1] = Cytotoxicity against human THP1 cells by MTT assay; format: cell-based, THP-1
[2] = test system: Trypanosoma brucei; assay: Antitrypanosomal activity against Trypanosoma brucei bloodstream form assessed as parasite growth inhibition at 10 uM after 72 hrs by resazurin dye-based assay relative to control; format: functional; settings: read-out: GI
Procedure, shortened: (§1)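 T. brucei bloodstream forms were screened first. Compounds giving over 70% parasite growth inhibition then went to a full dose–response curve to derive EC50. Pentamidine was the reference.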

[3] = target: Voltage-gated inwardly rectifying potassium channel KCNH2 (Homo sapiens, UniProt Q12809); assay: Inhibition of human ERG at 10 uM after 2 hrs by fluorescence polarization assay
Voltage-gated inwardly rectifying potassium channel KCNH2, sequence (Q12809 whole entry): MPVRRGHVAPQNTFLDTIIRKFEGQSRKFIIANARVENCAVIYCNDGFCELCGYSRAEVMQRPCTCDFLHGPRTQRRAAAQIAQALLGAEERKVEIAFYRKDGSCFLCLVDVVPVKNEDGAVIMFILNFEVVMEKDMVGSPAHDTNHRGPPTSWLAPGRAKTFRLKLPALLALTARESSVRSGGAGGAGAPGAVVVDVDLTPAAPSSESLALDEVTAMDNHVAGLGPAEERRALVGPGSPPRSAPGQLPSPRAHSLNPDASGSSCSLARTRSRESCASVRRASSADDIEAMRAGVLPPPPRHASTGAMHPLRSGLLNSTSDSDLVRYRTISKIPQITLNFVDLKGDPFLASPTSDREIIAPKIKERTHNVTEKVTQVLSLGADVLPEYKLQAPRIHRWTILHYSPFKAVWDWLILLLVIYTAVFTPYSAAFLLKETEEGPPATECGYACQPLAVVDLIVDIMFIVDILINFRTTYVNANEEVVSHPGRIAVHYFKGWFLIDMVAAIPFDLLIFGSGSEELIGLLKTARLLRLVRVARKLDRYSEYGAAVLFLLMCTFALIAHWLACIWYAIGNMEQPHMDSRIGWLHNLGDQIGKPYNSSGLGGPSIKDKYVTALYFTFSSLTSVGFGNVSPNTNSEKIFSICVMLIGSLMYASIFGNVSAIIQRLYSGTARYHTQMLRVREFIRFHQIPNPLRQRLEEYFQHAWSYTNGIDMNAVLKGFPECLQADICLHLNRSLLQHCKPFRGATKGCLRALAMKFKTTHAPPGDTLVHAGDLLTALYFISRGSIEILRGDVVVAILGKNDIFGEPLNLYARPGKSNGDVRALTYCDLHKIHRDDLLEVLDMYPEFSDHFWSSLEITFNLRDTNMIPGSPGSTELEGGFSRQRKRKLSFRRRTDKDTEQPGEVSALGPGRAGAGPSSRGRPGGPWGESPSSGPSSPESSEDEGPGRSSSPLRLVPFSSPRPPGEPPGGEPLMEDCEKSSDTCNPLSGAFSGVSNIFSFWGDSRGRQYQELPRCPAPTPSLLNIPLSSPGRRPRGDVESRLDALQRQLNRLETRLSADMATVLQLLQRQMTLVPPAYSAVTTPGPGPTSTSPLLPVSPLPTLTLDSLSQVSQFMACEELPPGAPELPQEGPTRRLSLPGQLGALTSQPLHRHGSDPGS
Procedure, shortened: (§2)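 Single-concentration screen at 10 μM within an early in vitro ADME-tox panel, covering cytotoxicity in A549 cells and hERG inhibition.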

[4] = test system: Trypanosoma brucei; assay: Antitrypanosomal activity against Trypanosoma brucei bloodstream form after 72 hrs by resazurin dye-based assay relative to control; format: functional, organism-based; procedure, shortened: as §1
[5] = test system: 786-0; assay: Mitochondrial toxicity in human 786-O cells at 10 uM after 6 hrs by MitoTracker Red chloromethyl-X-rosamine based assay; format: cell-based; settings: 786-0, 6 h
[6] = Selectivity index, ratio of CC50 for cytotoxicity against human THP1 cells to EC50 for antitrypanosomal activity against Trypanosoma brucei bloodstream form; format: toxicity, cell-based; settings: read-out: Ratio CC50/EC50
[7] = Cytotoxicity against human A549 cells assessed as cell growth at 10 uM after 48 hrs by cell-titer-Glo assay relative to control; format: cell-based; settings: read-out: Activity; procedure, shortened: as §2

Row | SMILES | EC50 [4] | IC50 [4] | CC50 [1] | inhibition of growth at 10 µM [2] | inhibition (INH) [3] | Activity [5] | selectivity ratio [6] | viability at 48 h, 10 µM [7]
1 | O=c1c(O)c(-c2ccc3c(c2)OCO3)oc2cc(F)ccc12 | 2.4 µM |  | < 12.5 µM | 98% | Not Active | Non-Toxic | 8 | 
2 | COc1ccc2c(=O)c(O)c(-c3ccc4c(c3)OC(F)(F)O4)oc2c1 | > 10 µM |  | > 100 µM | 47% | Not Active | Non-Toxic |  | 
3 | O=c1c(O)c(-c2ccc3c(c2)OCO3)oc2cc(Cl)ccc12 | 3.8 µM |  | < 12.5 µM | 83% | Not Active | Non-Toxic | 3 | < 0%
4 | COc1ccc2oc(-c3ccc4c(c3)OCO4)c(O)c(=O)c2c1 |  |  | < 12.5 µM | 19% | Not Active | Non-Toxic |  | 
5 | O=c1c(O)c(-c2ccc3c(c2)OCO3)oc2ccc(Br)cc12 |  |  | 12.5 to 25 µM | 38% | Not Active | Non-Toxic |  | 
6 | Cc1ccc2oc(-c3ccc4c(c3)OCO4)c(O)c(=O)c2c1 | 4.1 µM |  | < 12.5 µM | 99% | Not Active | Non-Toxic | 3 | 
7 | COc1ccc2c(=O)c(OC(=O)N(C)C)c(-c3ccc4c(c3)OCO4)oc2c1 | > 10 µM |  | > 100 µM | 25% | Not Active | Non-Toxic |  | 

Now from value to molecule, other results behind:

Row | EC50 [4] | IC50 [4] | SMILES | CC50 [1] | inhibition of growth at 10 µM [2] | inhibition (INH) [3] | Activity [5] | selectivity ratio [6] | viability at 48 h, 10 µM [7]
8 | > 10 µM |  | CCOc1c(-c2ccc3c(c2)OCO3)oc2cc(OC)ccc2c1=O | 50 to 100 µM | 18% | Not Active | Non-Toxic |  | 
9 | 1.1 µM |  | COc1ccc2c(=O)c(OC(=O)C(C)(C)C)c(-c3ccc4c(c3)OCO4)oc2c1 | > 100 µM | 100% | Not Active | Non-Toxic | > 92 | 
10 | 3.1 µM |  | COc1ccc2c(=O)c(O)c(-c3ccc4c(c3)CCO4)oc2c1 | 25 to 50 µM | 100% | Not Active | Non-Toxic | 8 | 
11 |  | 0.00155 µM | N=C(N)c1ccc(OCCCCCOc2ccc(C(=N)N)cc2)cc1 [PENTAMIDINE] |  |  |  |  |  | 
